From paper PMC9494814 (Cell, 2022)
Like-named read-outs stand apart in the source and are kept apart here.

Assays:
[1] = tested on: clot retraction in human PRP; assay: Clot retraction in platelet-rich plasma; type: cell-based; conditions: thrombin
Outline: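 Citrated human PRP pre-incubated 20 min at RT with test compound or buffer (in Tyrode's buffer + 1% BSA) at several concentrations. Glass-tube clot retraction started with thrombin (7.5 U/ml stock) at 37°C and imaged every 15 min. Retraction = 1 − (clot area/whole reaction area). IC50 at 30 and 90 min from a three-parameter inhibitor-response fit. Three runs, PRP from three donors.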

[2] = target: αIIbβ3 on washed human platelets (Homo sapiens, UniProt P05106+P08514); assay: Platelets LIBS exposure assay; type: cell-based
Outline: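 Blood from drug-free healthy donors was taken into acid-citrate-dextrose. PRP was spun (140xg, 12 min), given PGE1 at 50 ng/ml, pelleted, washed in citrate-dextrose buffer pH 6.5 and resuspended in Tyrode's pH 7.4 with 1% BSA and 1 mM Ca²⁺/Mg²⁺. […] Read-out was unwashed flow cytometry MFI, over three days with two donors.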

[3] = tested on: αIIbβ3 WT and αIIbβ3_N305T; type: binding; conditions: Expi293F transfectants, L15 medium with 0.1% BSA
Outline: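 Expi293F cells with α5 and αV knocked out, transiently co-transfected with αIIb plus β3 or β3_N305T; valproic acid (3 mM) and glucose (0.4%) added at 24 h. At 48 h, cells washed with EDTA-containing L-15/0.1% BSA, then plain assay medium. 10^6 cells/ml incubated with FITC-echistatin and varying test compound, 2 h at 22°C; unwashed flow cytometry. Probe Kd from titration against 5 nM AF647-MBC319.4 Fab. Compound Kd from nonlinear least-squares fits with integrin concentration as a parameter, with error propagation.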

[4] = target: αIIbβ3_N305T (Homo sapiens, UniProt P05106+P08514, N331T); assay: MBC319.4 Fab LIBS epitope exposure on αIIbβ3_N305T transfectants; type: cell-based; conditions: αIIbβ3 N305T transfectants, inhibitors at 100x Kd
Outline: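 αIIbβ3_N305T transfectants of α5/αV-knockout Expi293F cells, harvested 48 h post-transfection and EDTA-washed. Incubated with 20 nM Alexa647-labelled MBC319.4 Fab and test compound in L-15 with 0.1% BSA, equilibrated 2 h at 22°C. Fab binding read by flow cytometry without washing, as MFI.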

[5] = target: αIIbβ3 WT (Homo sapiens, UniProt P05106+P08514); assay: MBC319.4 Fab LIBS epitope exposure on αIIbβ3 WT transfectants; type: cell-based; conditions: inhibitors at 100x Kd
Outline: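 Cells transiently transfected with αIIbβ3 received valproic acid (3 mM final) and glucose (0.4%) at 24 h, and were washed at 48 h in EDTA-containing then plain L-15/0.1% BSA. Cells were incubated with 20 nM Alexa647-MBC319.4 Fab plus inhibitor (Kd from FITC-echistatin competition on WT transfectants) in L15/0.1% BSA, 22°C for 2 h. Read-out was unwashed flow cytometry.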

[6] = target: T1, αIIbβ3 headpiece (Homo sapiens, UniProt P05106+P08514)
Outline: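 Closed αIIbβ3 headpiece–10E5 Fab crystals stabilised in 15% PEG 8000, 0.2 M ammonium sulfate, 0.1 M Tris-HCl pH 8.9, with glycerol raised in 5% steps to 15%. Compound (0.1-1 mM) added in the final 20% glycerol cryo step, with 1 mM MgCl2/1 mM CaCl2 or 2 mM MnCl2/0.2 mM CaCl2. Soaked 4 h, plunge-frozen in liquid N2. Synchrotron diffraction data collected, then structure refinement.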

[7] = target: T1, αIIbβ3 headpiece; assay: Size-exclusion chromatography; type: biochemical; conditions: 10 μM drug
Outline: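 Superdex 200 column equilibrated with 10 µM test compound in HEPES-buffered saline containing either 1 mM Mg2+/1 mM Ca2+ or 2 mM Mn2+/0.2 mM Ca2+. αIIbβ3 headpiece (30 µg) pre-incubated 30 min at RT with 60 µM compound in matching buffer, then chromatographed. Hydrodynamic radius taken from elution. Two runs, or one, per compound; controls ≥3.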

[8] = tested on: αIIbβ3 on platelets; conditions: Mg2+ ref Baba et al., 2001; cited from earlier work
[9] = 2012, cited from earlier work
[10] = tested on: αIIbβ3; conditions: patients with acute coronary syndrome ref Cox et al., 2000; cited from earlier work
[11] = tested on: WT αIIbβ3; assay: Competition with FITC-echistatin binding to WT αIIbβ3 transfectant in serum; conditions: 95% serum compared to 0.1% BSA
[12] = tested on: α5β1; conditions: ref Li et al., 2017; cited from earlier work
[13] = after activation with thrombin 0.5 U/ml

αIIbβ3 on washed human platelets, sequence (P08514 32-887 limits assumed): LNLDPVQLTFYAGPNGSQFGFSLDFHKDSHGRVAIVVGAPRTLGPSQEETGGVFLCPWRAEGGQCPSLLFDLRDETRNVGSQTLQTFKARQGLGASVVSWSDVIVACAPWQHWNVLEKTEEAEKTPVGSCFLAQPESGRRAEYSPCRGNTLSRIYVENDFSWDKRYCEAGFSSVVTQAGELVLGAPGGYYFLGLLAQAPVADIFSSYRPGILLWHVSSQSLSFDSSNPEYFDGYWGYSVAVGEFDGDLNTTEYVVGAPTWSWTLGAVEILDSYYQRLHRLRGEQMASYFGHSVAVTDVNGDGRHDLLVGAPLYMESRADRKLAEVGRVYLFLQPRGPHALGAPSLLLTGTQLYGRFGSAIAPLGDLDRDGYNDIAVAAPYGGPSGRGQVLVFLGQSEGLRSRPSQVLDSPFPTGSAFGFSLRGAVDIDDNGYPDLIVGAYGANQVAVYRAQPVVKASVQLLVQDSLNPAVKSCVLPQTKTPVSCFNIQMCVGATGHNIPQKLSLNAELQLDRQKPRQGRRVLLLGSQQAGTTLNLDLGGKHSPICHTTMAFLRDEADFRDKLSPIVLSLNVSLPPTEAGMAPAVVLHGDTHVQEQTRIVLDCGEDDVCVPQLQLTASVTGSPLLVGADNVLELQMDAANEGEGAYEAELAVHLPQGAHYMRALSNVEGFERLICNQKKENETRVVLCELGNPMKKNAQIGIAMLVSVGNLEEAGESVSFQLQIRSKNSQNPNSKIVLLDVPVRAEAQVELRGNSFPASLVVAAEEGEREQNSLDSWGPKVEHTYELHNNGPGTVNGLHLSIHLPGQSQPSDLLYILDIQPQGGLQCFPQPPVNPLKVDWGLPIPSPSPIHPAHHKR
αIIbβ3 on washed human platelets, sequence (P08514 891-1039 partner limits assumed): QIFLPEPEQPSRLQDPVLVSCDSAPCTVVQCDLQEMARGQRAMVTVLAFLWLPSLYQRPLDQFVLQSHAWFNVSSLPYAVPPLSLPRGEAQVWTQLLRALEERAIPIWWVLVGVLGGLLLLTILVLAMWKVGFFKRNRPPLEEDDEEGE
αIIbβ3 on washed human platelets, sequence (P05106 27-788): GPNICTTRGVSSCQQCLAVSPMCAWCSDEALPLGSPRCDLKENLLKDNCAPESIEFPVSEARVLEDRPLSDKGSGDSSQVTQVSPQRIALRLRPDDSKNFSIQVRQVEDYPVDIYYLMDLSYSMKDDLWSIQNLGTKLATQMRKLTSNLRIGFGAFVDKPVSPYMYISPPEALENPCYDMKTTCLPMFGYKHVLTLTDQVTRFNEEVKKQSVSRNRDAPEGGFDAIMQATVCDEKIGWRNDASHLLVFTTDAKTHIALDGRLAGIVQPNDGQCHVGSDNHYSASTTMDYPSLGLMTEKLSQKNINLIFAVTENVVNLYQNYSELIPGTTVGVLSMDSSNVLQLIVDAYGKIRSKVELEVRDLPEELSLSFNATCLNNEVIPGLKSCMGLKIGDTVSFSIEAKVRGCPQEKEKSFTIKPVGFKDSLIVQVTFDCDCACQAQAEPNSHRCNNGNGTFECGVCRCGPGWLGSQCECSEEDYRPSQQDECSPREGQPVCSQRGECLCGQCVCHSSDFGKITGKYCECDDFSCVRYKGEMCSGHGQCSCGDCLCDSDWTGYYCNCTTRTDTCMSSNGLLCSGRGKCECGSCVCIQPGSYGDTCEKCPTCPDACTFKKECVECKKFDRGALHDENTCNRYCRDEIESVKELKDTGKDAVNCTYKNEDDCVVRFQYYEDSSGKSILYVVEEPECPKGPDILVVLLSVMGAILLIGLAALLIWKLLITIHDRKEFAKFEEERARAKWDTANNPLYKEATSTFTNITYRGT
T1 sequence (P08514 32-488 limits assumed): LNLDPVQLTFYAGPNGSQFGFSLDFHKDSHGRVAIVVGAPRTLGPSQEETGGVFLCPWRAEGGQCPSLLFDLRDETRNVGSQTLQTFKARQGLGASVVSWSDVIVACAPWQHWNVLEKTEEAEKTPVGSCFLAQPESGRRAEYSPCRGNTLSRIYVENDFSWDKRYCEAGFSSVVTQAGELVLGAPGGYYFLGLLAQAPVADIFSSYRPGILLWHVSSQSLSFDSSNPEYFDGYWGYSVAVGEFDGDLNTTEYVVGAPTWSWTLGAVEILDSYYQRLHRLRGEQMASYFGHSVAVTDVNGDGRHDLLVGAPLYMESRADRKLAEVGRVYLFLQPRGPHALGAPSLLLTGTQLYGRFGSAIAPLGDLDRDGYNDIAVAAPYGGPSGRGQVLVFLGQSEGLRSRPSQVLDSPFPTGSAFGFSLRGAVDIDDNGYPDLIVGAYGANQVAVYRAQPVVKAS
T1 sequence (P05106 27-498 limits assumed): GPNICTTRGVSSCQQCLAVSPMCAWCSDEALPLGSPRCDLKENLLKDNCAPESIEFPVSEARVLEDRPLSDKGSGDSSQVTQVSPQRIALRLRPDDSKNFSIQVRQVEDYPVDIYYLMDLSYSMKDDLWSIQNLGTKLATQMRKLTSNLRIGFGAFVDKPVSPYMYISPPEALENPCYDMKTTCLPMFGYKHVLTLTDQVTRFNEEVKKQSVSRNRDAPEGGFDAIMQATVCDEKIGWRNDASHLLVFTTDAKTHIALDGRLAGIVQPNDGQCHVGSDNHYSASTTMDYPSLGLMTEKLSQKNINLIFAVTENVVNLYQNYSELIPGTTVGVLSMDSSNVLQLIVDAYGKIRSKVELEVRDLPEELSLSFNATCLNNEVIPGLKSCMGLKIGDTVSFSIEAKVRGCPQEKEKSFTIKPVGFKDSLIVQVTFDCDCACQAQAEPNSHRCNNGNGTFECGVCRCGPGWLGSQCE
αIIbβ3_N305T, sequence (P08514 32-887 limits assumed): as the sequence (P08514 32-887 limits assumed) above
αIIbβ3_N305T, sequence (P08514 891-1039 partner limits assumed): as the sequence (P08514 891-1039 partner limits assumed) above
αIIbβ3_N305T, sequence (P05106 27-788 N331T): as the sequence (P05106 27-788) above, with N305T counted along it
αIIbβ3 WT, sequence (P08514 32-887 limits assumed): as the sequence (P08514 32-887 limits assumed) above
αIIbβ3 WT, sequence (P08514 891-1039 partner limits assumed): as the sequence (P08514 891-1039 partner limits assumed) above
αIIbβ3 WT, sequence (P05106 27-788): as the sequence (P05106 27-788) above

| Compound | inhibition of clot retraction [1] | LIBS epitope exposure (integrin extension) on washed platelets ([2]; absence of thrombin) | LIBS epitope exposure (integrin extension) on washed platelets [2, 13] | LIBS (MBC319.4) epitope exposure [4] | LIBS (MBC319.4) epitope exposure [5] | effect on structure of closed αIIbβ3 headpiece in crystals ([6]; soaked in Mg2+) | effect on αIIbβ3 headpiece opening in gel filtration ([7]; 1 mM Mg2+/1 mM Ca2+) | also measured |
| --- | --- | --- | --- | --- | --- | --- | --- | --- |
| NCC(=O)Nc1cncc(-c2nn3c(=O)cc(N4CCNCC4)nc3s2)c1 [RUC-4] | effective | no significant effect | no effect on integrin extension | no effect on LIBS epitope expression | no effect on LIBS epitope expression | – | – | affinity for activated mutant (β3 N305T) compared with WT αIIbβ3 [3]: indistinguishable |
| N=C(N)c1ccc(C(=O)N[C@@H](Cc2ccc([N+](=O)[O-])cc2)C(=O)N2CCc3nn(CC(=O)O)cc3C2)cc1 [UR-2922] | effective | – | decreased | significantly suppressed LIBS induction | – | no structural perturbation | neither UR-2922 nor BMS4 increased the hydrodynamic radius | effect on structure of closed αIIbβ3 headpiece in crystals ([6]; soaked in Mn2+): no structural perturbation; effect on αIIbβ3 headpiece opening in gel filtration ([7]; 2 mM Mn2+/0.2 mM Ca2+): shifted the headpiece to a smaller hydrodynamic radius than the control; LIBS epitopes on platelets [8]: not to induce LIBS epitopes |
| CCOCc1cc(OC)c(-c2ccc(C[C@H](NC(=O)c3c(F)cccc3F)C(=O)O)cc2)c(OC)c1 [firategrast] | – | – | – | – | – | – | – | gadolinium-enhanced lesions ([9]; highest dose ref Miller et al.): significant decrease; gadolinium-enhanced lesions ([9]; lowest dose ref Miller et al.): significant increase; gadolinium-enhanced lesions ([9]; middle dose ref Miller et al.): lack of effect |
| CCOC(=O)CCNC(=O)N[C@H]1CCN(c2ccc(C(=N)N)cc2)C1=O [orbofiban] | – | – | – | – | – | – | – | platelet activation markers in treated patients [10]: increased αIIbβ3 conformational change, antibody-stimulated thromboxane B2 production, and CD63 expression |
| CCCCS(=O)(=O)N[C@@H](Cc1ccc(OCCCCC2CCNCC2)cc1)C(=O)O [tirofiban] | effective | Stronger extension | – | – | next strongest | Ser-123 displaced water 1 to coordinate directly to the MIDAS metal ion | caused the headpiece to elute earlier in gel filtration | hydrodynamic radius of αIIbβ3 headpiece ([7]; 2 mM Mn2+/0.2 mM Ca2+): ~ 5.36 nm; decrease of affinity in 95% serum [11]: 1.8 fold |
| fibronectin | – | – | – | – | – | – | – | higher affinity for the open than the closed conformation [12]: 6,000 fold |
